For one data set, the system named is Spleen. Briefly: Drug uptake in mouse spleen at 102 mg/kg, po administered as single dose at 0.5 hrs post dose. In kind it is ADME, organism-based. The settings on record: in vivo. In a few lines:
(§1)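 Mice, three per time point, single oral dose of 102 mg/kg (equivalent to 50 mg/kg gemcitabine). Heart, liver, spleen, lung, kidney and brain collected at 0.16, 0.5 and 2 h, rinsed in saline. 0.3 g tissue homogenized 1 min in 1 mL saline, spun 13,000 rpm 4 °C 5 min. Gemcitabine measured in supernatant.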

The nature of data set [1]: Half life in rat plasma at 5 uM by HPLC method. In kind it is ADME, cell-free. In outline:
(§2)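 Compound at 5 µM final in rat plasma, 20% rat hepatic homogenate or 20% rat intestinal homogenate at 37 °C for 24 h. Homogenates made by homogenizing 0.3 g saline-washed tissue in 1 mL saline, spun 13,000 rpm 4 °C 5 min. Sampled at intervals, analysed by HPLC. t1/2 = 0.693/k.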

Data set [2] deals with T1, Organic cation/carnitine transporter 2 (Homo sapiens, UniProt O76082).
T1 sequence (O76082 whole entry): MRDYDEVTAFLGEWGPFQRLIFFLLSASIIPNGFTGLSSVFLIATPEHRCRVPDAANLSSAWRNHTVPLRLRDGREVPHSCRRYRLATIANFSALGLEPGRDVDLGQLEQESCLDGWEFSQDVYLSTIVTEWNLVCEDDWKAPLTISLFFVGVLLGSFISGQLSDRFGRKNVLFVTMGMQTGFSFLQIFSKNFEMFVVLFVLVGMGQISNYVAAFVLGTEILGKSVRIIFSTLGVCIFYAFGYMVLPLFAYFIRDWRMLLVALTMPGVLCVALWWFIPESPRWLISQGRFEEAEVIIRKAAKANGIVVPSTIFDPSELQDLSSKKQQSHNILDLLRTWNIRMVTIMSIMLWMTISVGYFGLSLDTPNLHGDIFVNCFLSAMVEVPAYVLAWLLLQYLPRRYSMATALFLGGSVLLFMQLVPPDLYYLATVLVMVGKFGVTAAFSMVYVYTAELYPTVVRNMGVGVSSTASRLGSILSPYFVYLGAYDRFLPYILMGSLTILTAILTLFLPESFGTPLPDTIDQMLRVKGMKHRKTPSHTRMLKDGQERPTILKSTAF
Nature of the data set: Ratio of drug transport assessed as OCTN2 transporter mediated drug uptake in human Caco2 cells at 100 uM in absence of L-carnitine to drug transport assessed as OCTN2 transporter mediated drug uptake in human Caco2 cells at 100 uM in presence of L-carnitine. In kind it is ADME, cell-based. The settings on record: caco-2, 100 µM. (In general: Caco-2 monolayers are a common model of the intestinal barrier.)

Another data set relates to Heart. Nature of the data set: Drug uptake in mouse heart at 102 mg/kg, po administered as single dose at 2 hrs post dose. In kind it is ADME, organism-based. The settings on record: in vivo. In a few lines: as §1
For data set [3], the system named is Caco-2. Briefly: Ratio of IC50 for cytotoxicity against human Caco2 cells in presence of L-carnitine to IC50 for cytotoxicity against human Caco2 cells in absence of L-carnitine. In kind it is functional.
Data set [4] can be described thus: Half life in rat hepatic homogenates at 5 uM by HPLC method. In kind it is ADME, tissue-based, Liver. In outline: as §2
Data set [5] has as its system Lung. Briefly: Drug uptake in mouse lung at 102 mg/kg, po administered as single dose at 2 hrs post dose. The settings on record: in vivo. In kind it is ADME, organism-based. In outline:
as §1

In data set [6] the test system is Lung. Briefly: Drug uptake in mouse lung at 102 mg/kg, po administered as single dose at 0.5 hrs post dose. In kind it is ADME, organism-based. The settings on record: in vivo. In a few lines:
as §1

For data set [7], the system named is Mus musculus. Briefly: Toxicity in Kunming mouse assessed as […] degeneration in lung at 102 mg/kg, po administered once daily for 14 days by hematoxylin/eosin staining based optical microscopic analysis. To be noted: in vivo, 336 h. In kind it is organism-based. In outline: (§3)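 Kunming mice, four per group, dosed orally once daily for 14 days with 102 mg/kg or saline control; body weight recorded every other day. Heart, liver, spleen, lung and kidney fixed in 10% buffered formalin, paraffin-embedded, sectioned, stained with hematoxylin and eosin, and examined by optical microscopy.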

In data set [8] the test system is Mus musculus. Briefly: Toxicity in Kunming mouse assessed as fibrosis in lung at 102 mg/kg, po administered once daily for 14 days by hematoxylin/eosin staining based optical microscopic analysis. The settings on record: in vivo, 336 h. In kind it is organism-based. In a few lines: as §3
The target of data set [9] is T2, Organic cation/carnitine transporter 2 (Rattus norvegicus, UniProt O70594).
T2 sequence (O70594 whole entry): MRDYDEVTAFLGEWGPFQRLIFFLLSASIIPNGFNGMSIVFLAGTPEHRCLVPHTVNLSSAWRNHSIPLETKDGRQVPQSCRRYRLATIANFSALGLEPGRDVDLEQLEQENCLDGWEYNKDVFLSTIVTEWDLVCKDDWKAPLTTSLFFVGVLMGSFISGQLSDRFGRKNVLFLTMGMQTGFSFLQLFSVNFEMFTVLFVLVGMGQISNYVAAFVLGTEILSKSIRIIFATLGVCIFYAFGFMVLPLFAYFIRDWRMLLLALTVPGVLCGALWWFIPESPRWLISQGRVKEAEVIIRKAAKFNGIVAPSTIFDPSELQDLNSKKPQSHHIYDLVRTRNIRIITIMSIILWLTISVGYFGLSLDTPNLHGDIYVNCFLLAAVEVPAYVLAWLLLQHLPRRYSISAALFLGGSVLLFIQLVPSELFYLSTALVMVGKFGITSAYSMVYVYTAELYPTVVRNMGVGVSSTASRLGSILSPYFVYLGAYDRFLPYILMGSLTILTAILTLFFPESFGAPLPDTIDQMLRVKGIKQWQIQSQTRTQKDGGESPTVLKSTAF
Nature of the data set: Ratio of drug transport assessed as OCTN2 transporter mediated effective permeability in rat duodenum at 76 uM in absence of L-carnitine to drug transport assessed as OCTN2 transporter mediated effective permeability in rat duodenum at 76 uM in presence of L-carnitine. In kind it is ADME.

Data set [10] can be described thus: Half life in rat intestinal homogenates at 5 uM by HPLC method. In kind it is ADME, tissue-based, Intestine. In a few lines: as §2
A further data set relates to BXPC-3. Nature of the data set: Cytotoxicity against human BxPC3 cells assessed as decrease in cell viability after 48 hrs by MTT assay. In kind it is functional, cell-based. In a few lines:
(§4)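 BxPC-3 and Caco-2 cells exposed to compounds for 48 h. Viability read by MTT assay kit. IC50 calculated from dose-response.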
In general terms: Tetrazolium assays rely on reduction of a dye to a coloured formazan, in cell work by metabolically active cells.

Data set [11] relates to Mus musculus. Nature of the data set: Toxicity in Kunming mouse assessed as […] degeneration in spleen at 102 mg/kg, po administered once daily for 14 days by hematoxylin/eosin staining based optical microscopic analysis. In kind it is organism-based. To be noted: in vivo, 336 h. In a few lines:
as §3

Data set [12] concerns Caco-2. Nature of the data set: Cytotoxicity against human Caco2 cells assessed as decrease in cell viability after 48 hrs by MTT assay. In kind it is functional, cell-based. The settings on record: Caco-2, 48 h. In outline: as §4
Data set [13] is described as follows: Half life in pH 7.4 phosphate buffer at 5 uM by HPLC method. In kind it is physicochemical. In outline:
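Compound dissolved at 5 µM in phosphate buffer (pH 1.2, 6.8 or 7.4), held at 37 °C for 24 h. Aliquots taken at intervals and analysed by HPLC. t1/2 = 0.693/k from linear regression of pseudo-first-order kinetics.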

A further data set concerns Rattus norvegicus. Briefly: AUC (0 to 24 hrs) in Wistar rat at 50 mg/kg, po administered as single dose by UPLC-MS/MS method. The settings on record: in vivo. Further details: dose 50 mg/kg, time < 24 hr, route oral; call rule not given here. In kind it is ADME, organism-based. In outline:
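Wistar rats, six per group, single oral dose equivalent to 50 mg/kg gemcitabine; separate group given gemcitabine iv at 7.5 mg/kg. Oral sampling at 5, 10, 15, 30 min and 1, 2, 4, 6, 8, 12, 24 h; iv at 15, 30 min and 2, 4, 8, 12, 24 h. Blood into THU-pretreated heparinized tubes, centrifuged 3000 × g 15 min, plasma at -80 °C. Prodrug and gemcitabine quantified by UPLC-MS/MS. F = AUCpo×Div/AUCiv/Dpo×100%.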

pIC50: −log10 of the molar value.

One may read the half-life as the time in which the quantity being followed falls by half. As a reminder, the pIC50 is the negative decadic logarithm of the IC50, by convention in mol/L. What is called AUC is concentration integrated over time. Low readings indicate less exposure, high ones more exposure.

Regarding `C[N+](C)(C)CC(CC(=O)[O-])OC(=O)CCCCC(=O)Nc1ccn([C@@H]2O[C@H](CO)[C@@H](O)C2(F)F)c(=O)n1` (stereo partly drawn), the Drug uptake result with Spleen is “Active”; with Heart, “Not Active”; with Lung [5] it was “Not Active”; with Lung [6] it was “Active”. The half-life at 5 µM in data set [1] is 372 min; in [4], 1040 min; in data set [10], 3.28 days; in data set [13], 2750 min. Also, the Ratio in data set [2] was 2.2 to 3.7; in [9], 11. The “Ratio IC50” value in the data set on Caco-2 [3] was 8. The Activity entry is “Non-Toxic” in the data set on Mus musculus [7], “Non-Toxic” in the data set on Mus musculus [8], “Dose-dependent effect” in the data set with BXPC-3 and “Non-Toxic” in the data set with Mus musculus [11]. In addition, the negative logarithm of the IC50 (pIC50) was 6.49 in the data set on BXPC-3 (BXPC-3, 48 h) and 4.39 with Caco-2 [12]. For the same molecule, the AUC in the data set with Rattus norvegicus worked out at 24.3 µg·h/mL.

The values are drawn from ChEMBL document CHEMBL4049387, “Combination of l-Carnitine with Lipophilic Linkage-Donating Gemcitabine Derivatives as Intestinal Novel Organic Cation Transporter 2-Targeting Oral Prodrugs” (J Med Chem, 2017).
